T cruzi repl = inhibitors of intracellular T. cruzi growth, primary screen, luminescence, NIH3T3 host cells | actives 1.4% (n = 300,000) | AID 1885, 2009 | inhibition, % (concentration not given with the values) | T. cruzi beta-gal in NIH3T3, 90 h;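 active means mean inhibition across valid replicates above about 55%, limit read from the data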;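 further: signal also drops with host cell toxicity which is not excluded here; 0% = plate median of DMSO wells and 100% = zero luminescence signal; higher percent means less beta-gal luminescence so fewer parasites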
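Read-out: Parasite load inhibition, % | Test system: Mouse NIH/3T3 fibroblasts infected with β-gal-expressing T. cruzi Tulahuen C4 | Amount: 5,000 cells/well | Medium: DMEM, 2% fetal bovine serum | Signal: GalScreen β-gal luminescence, detergent lysis, 60 min | Timing: 3 h attach, ≥90 h co-culture | Also added: Tulahuen C4 trypomastigotes, 5000/well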
CHOP UPR activ = activators of apoptotic CHOP UPR arm, primary screen, cell-based, CHO-CHOP luciferase reporter, luminescence, uHTS. UPR activation; percent of tunicamycin response over DMSO baseline. activation, % at 10 µM. actives 0.34% (n = 330,000);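 active means at 10 µM dose, activation of 40% or more, normalized to positive control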;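 further: 100% = tunicamycin at 10 µg/mL and 0% = DMSO alone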
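Dosing – one dose, 10 µM in 0.5% DMSO · System – CHO-CHOP cells, stable luciferase reporter of PERK-eIF2a-CHOP signalling · Input – 500 cells/well · Control set – tunicamycin 10 µg/mL final as positive, DMSO-only wells as negative · Timing – 6 h compound treatment, 37 °C · Measure – % activation vs tunicamycin · Technique – luminescence read with Steady-Glo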
Lmaj promast = Leishmania major promastigote growth inhibition, primary screen; Leishmania major promastigotes, resazurin fluorescence viability; inhibition, % at 10 µM; actives 9% (n = 200,000); AID 1063, 2008; in the data active means inhibition above about 50%;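 further: promastigotes grown with compound for 44 hours at 28 °C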
CHOP inhibitor = inhibitors of CHOP promoter induction, primary screen, cell-based, unfolded protein response, luciferase reporter; CHO-K1 CHOP-promoter luciferase, tunicamycin-induced, 15-18 h; inhibition, % at 10 µM; actives 3.8% (n = 220,000); AID 2732, 2010;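 active means compounds that reduced the stress-induced luciferase reporter signal by more than about 70% of percent inhibition, limit read from the data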;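 further: 0% = tunicamycin plus vehicle and 100% = wells without tunicamycin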
Dynein transport = inhibitors of GR-EGFP nuclear translocation, primary screen, dynein cargo transport inhibitor project, imaging, high-content, 3617.4 mouse cells; test concentration mostly 20 µM; stimulated with dexamethasone, 1 µM; stronger effect = lower value; z-score, hits read low; actives 0.47% (n = 220,000); AID 1381, 2008;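 active means plate z-score of nuclear minus cytoplasmic receptor signal below a set negative limit, without overly bright fluorescence or cell loss, cut at about -3.5 in these data, passing the limit was not always enough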;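 further: z-score of nuclear minus cytoplasmic ring GR-EGFP intensity difference per well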
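Also added – dexamethasone, 1.0 µM final · Buffer or medium – tet-free, stripped-serum medium · Schedule – induction 48 h, compound 1 h, agonist 30 min · Detection – formaldehyde fixation, Hoechst nuclear stain, 10x automated fluorescence imaging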
UPR XBP1 act = activators of adaptive XBP1 UPR arm, primary screen, cell-based, CHO-XBP1 luciferase reporter, luminescence, uHTS | IRE1-XBP1 UPR activation; percent of tunicamycin response, DMSO as zero | activation, % at 20 µM | actives 0.33% (n = 330,000) | AID 463104, 2010;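 active means versus positive control, 20 µM dose yields 30% or more activation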;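 further: 100% = tunicamycin at 10 µg/mL and 0% = DMSO only wells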
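Material: CHO cell line with stable XBP1 luciferase reporter; schedule: 16-18 h cell attachment at 37 °C, then 6 h compound exposure; signal: glow luminescence from Steady-Glo reagent; medium: serum-containing F12 medium, 10% FBS; benchmarks: tunicamycin 10 µg/mL and vehicle-only wells; read-out: percent activation relative to tunicamycin reference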
An asterisk follows results filed as active. The sample as a whole holds a higher share of hits than the screen did.

`COc1ccc(NC(=O)COC(=O)C2CCN(S(=O)(=O)c3cccs3)CC2)cc1` gave T cruzi repl -1, CHOP UPR activ -2, Lmaj promast -4, CHOP inhibitor 78*, Dynein transport 0.053 and UPR XBP1 act -3.
For O=C(CN1/C(=C(/O)c2ccccc2)C(=O)c2ccccc2S1(=O)=O)c1ccccc1 the results were T cruzi repl 12, CHOP UPR activ -1, Lmaj promast 20, CHOP inhibitor 96*, Dynein transport 2.1 and UPR XBP1 act 1.
For CCOCCCNCc1ccc(OCc2ccccc2C)c(OC)c1 the results were T cruzi repl 52, CHOP UPR activ 2, Lmaj promast 98*, CHOP inhibitor 25, Dynein transport -0.43 and UPR XBP1 act -1.
Screening O=C(O)C1CCCCC1C(=O)N1CC=C(c2ccccc2)CC1 (stereo unspecified) returned T cruzi repl -1, CHOP UPR activ -7, Lmaj promast 61*, CHOP inhibitor 44, Dynein transport -0.32 and UPR XBP1 act -8.
`CC1CCN(CC(O)COC2CC(C)CC(C)(C)C2)CC1` (stereo unspecified) gave T cruzi repl 6, CHOP UPR activ 3 and UPR XBP1 act -4.
For O=C(Nc1ccccc1)c1cc(S(=O)(=O)N2CCSCC2)ccc1Cl the results were T cruzi repl -2, Lmaj promast 53*, CHOP inhibitor -10 and Dynein transport -0.069.
`COc1ccc(NC(=S)N2CCC(N(C)CC3CCCO3)CC2)cc1` (stereo unspecified) gave T cruzi repl -10, CHOP UPR activ 1, Lmaj promast 93*, CHOP inhibitor 31, Dynein transport -0.27 and UPR XBP1 act -4.
Screening O=C(CCc1nc2ccccc2c(=O)[nH]1)N1CCN(C/C=C/c2ccccc2)CC1 returned T cruzi repl 82*, CHOP UPR activ 7, Lmaj promast 5, CHOP inhibitor 43, Dynein transport 0.085 and UPR XBP1 act 0.
CC(C)NC(=S)N/N=C/c1cc(Br)ccc1O was read as T cruzi repl -21, CHOP UPR activ 5, Lmaj promast 48, CHOP inhibitor 77*, Dynein transport -0.2 and UPR XBP1 act 0.
`Cc1nc2ccccc2n1CCc1nc2c3ccccc3nc(SCC(=O)NCc3ccco3)n2n1` gave T cruzi repl -1, CHOP UPR activ 1, Lmaj promast 4, CHOP inhibitor 72*, Dynein transport 0.24 and UPR XBP1 act 0.
Screening CC12COC3(C(=O)Nc4ccc(F)cc4)CC1CCC32C (stereo unspecified) returned T cruzi repl 22, CHOP UPR activ 3, Lmaj promast -8, CHOP inhibitor 13, Dynein transport -0.27 and UPR XBP1 act -1.
Screening CCOc1cc(/C=C2\SC(=N)N(c3nonc3N)C2=O)ccc1OCC(N)=O returned T cruzi repl -1, CHOP UPR activ 21, Lmaj promast -5, CHOP inhibitor 0, Dynein transport -0.52 and UPR XBP1 act -5.
For O=C(O/N=C/c1ccc2c(c1)OCO2)c1ccc([N+](=O)[O-])cc1 the results were T cruzi repl -23, CHOP UPR activ 1, Lmaj promast -6, CHOP inhibitor 21, Dynein transport 1.6 and UPR XBP1 act 3.
`O=C(NCCN1CCOCC1)c1cc([N+](=O)[O-])ccc1Cl` gave T cruzi repl 44, CHOP UPR activ 1 and UPR XBP1 act -5.
Cn1c(=O)c(C(=O)CN2CCN(Cc3ccc4c(c3)OCO4)CC2)c(N)n(Cc2ccccc2)c1=O was read as T cruzi repl 16, CHOP UPR activ 3, CHOP inhibitor 21, Dynein transport 0.21 and UPR XBP1 act -2.
Screening COc1ccccc1NS(=O)(=O)c1cc(NC(=O)Nc2cccc(C)c2)ccc1N1CCCCC1 returned T cruzi repl 60*, CHOP UPR activ 8, Lmaj promast 43, CHOP inhibitor 47, Dynein transport -0.47 and UPR XBP1 act -1.
Screening CN1CCC(NC(=O)Nc2ccc(Br)cc2)CC1 returned T cruzi repl 61*, CHOP UPR activ 3, CHOP inhibitor 8, Dynein transport 0.13 and UPR XBP1 act 1.
Screening O=C(Nc1nnc(Cc2c[nH]c3ccccc23)s1)c1ccc(Cl)cc1Cl returned T cruzi repl 1, CHOP UPR activ 3, Lmaj promast 7, CHOP inhibitor 10, Dynein transport -0.65 and UPR XBP1 act 0.
Screening Cc1ccc(Cn2ccc(NC(=O)c3nc4ncccn4n3)n2)cc1 returned T cruzi repl 0, CHOP UPR activ -4, Lmaj promast 51*, CHOP inhibitor 15, Dynein transport -0.64 and UPR XBP1 act -1.
Screening CN(CC(=O)NCCCc1ccccc1)S(=O)(=O)c1ccc(Br)cc1 returned T cruzi repl -1, CHOP UPR activ -2 and UPR XBP1 act -5.
Screening COc1ccc(Br)cc1S(=O)(=O)N1CCCc2ccccc21 returned T cruzi repl 9, CHOP UPR activ -2 and UPR XBP1 act -6.
Screening Cc1nc(/N=C(\N)NC(=O)N2c3ccccc3Sc3ccccc32)nc2ccccc12 returned T cruzi repl 25, CHOP UPR activ 3, Lmaj promast 97*, CHOP inhibitor 20, Dynein transport 0.15 and UPR XBP1 act 2.
`CCOc1ccccc1Nc1nc(-c2sc(NC(=O)c3ccco3)nc2C)cs1` gave T cruzi repl 39, CHOP UPR activ 4, Lmaj promast 99*, CHOP inhibitor 54, Dynein transport -0.11 and UPR XBP1 act -4.
Screening Cc1ccc(NS(=O)(=O)c2ccc(NC(=O)c3ccccc3C(=O)O)cc2)c(C)c1 returned T cruzi repl 64*, CHOP UPR activ 1 and UPR XBP1 act 1.
Screening O=C1c2cccc3cccc(c23)C(=O)N1CCN1CCN(C(=S)Nc2ccccc2)CC1 returned T cruzi repl 31, CHOP UPR activ 2, Lmaj promast 95*, CHOP inhibitor 27, Dynein transport 0.065 and UPR XBP1 act -3.
For O=C(COC(=O)c1cc2ccccc2cc1O)Nc1cccnc1Cl the results were T cruzi repl -20, CHOP UPR activ 2, Lmaj promast 63*, CHOP inhibitor 31, Dynein transport -0.5 and UPR XBP1 act 0.
`O=C(NCc1nc2ccccc2[nH]1)C1=C[C@H](C2CCCCC2)C[C@H](OCc2ccc(CO)cc2)O1` gave T cruzi repl 38, CHOP UPR activ -1, Lmaj promast 36, CHOP inhibitor 29, Dynein transport -0.49 and UPR XBP1 act -2.

Screens (PubChem)
